Assay outcomes: PubChem, SRMLSC
E coli WT inh: blocks growth of wild type E. coli BW25113; inhibition, % at 10 µM; 20,000 tested, 0.05% active; AID 552; E. coli BW25113 growth inhibition, OD600; in the data active = inhibition above about 40%;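 note: bacteria exposed to compound for 20 hours at 37 °C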
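System: bacterial strain in a whole-cell growth screen; medium: LB broth with 50 µg/mL kanamycin; detection: absorbance at 615 nm; schedule: 20 h exposure, 37 °C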
Of the large screens only hits and unclear results are named; the others gave an inactive call. These entries were drawn from the full list.

O=C(c1cccc(Cl)c1)N1CCN(Cc2ccccc2F)CC1	none
CC(=O)NC(C)C(=O)OCc1ccc(Cl)cc1Cl (stereo not given)	none
OCC#Cc1cnc2ccccc2c1	none
c1ccc2c(c1)oc1c(N3CCN(Cc4ccc5c(c4)OCO5)CC3)ncnc12	none
Cc1ccnc(SCCn2c(Br)nc3c2c(=O)n(C)c(=O)n3C)n1	none
Cn1c(N2CCC(C(N)=O)CC2)nc2c1c(=O)n(Cc1ccc(Br)cc1)c(=O)n2C	none
CCNc1nc(N)nc(Oc2ccc(OCCOc3ccc(Cl)cc3Cl)nn2)n1	none
O=C(NC1CCCC1)C(c1ccco1)N(Cc1ccccc1)C(=O)c1csnn1 (stereo not given)	none
CCOC(=O)C1CCCN(C(=O)c2cc3c(=O)n4cccc(C)c4nc3n2C)C1 (stereo not given)	none
O=C(OCn1nnc2ccccc2c1=O)c1cc2ccccc2o1	none
Cc1cc2ncn(CCOc3ccccc3C#N)c2cc1C	none
Cc1ccc(-c2noc(CN3C(C)CCCC3C)n2)cc1 (stereo not given)	none
Cc1cc(C)c(NC(=O)CSc2nc3c(c(=O)n2C)SC(C)C3)c(C)c1 (stereo not given)	none
Cc1cc(C)nc(SCc2nc(N)nc(-c3ccccc3O)n2)n1	none
O=C(NCc1cccnc1)C1CCCN(S(=O)(=O)c2ccccc2)C1 (stereo not given)	none
C=CCn1c2ccccc2c2nnc(SCC(=O)NC(C(=O)OC)C(C)C)nc21 (stereo not given)	none
